19 compounds from PubChem BioAssay can be followed below.

Active and inactive are the calls of the source.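 How the source made its calls, unless noted: active means viability at or below 30% in both replicate assays; inconclusive means viability at or below 30% in just one of the two assays; inactive means the rest.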

Usually viability stands for a read-out of living cells in per cent, often relative to untreated cells. What is called inhibition is the change of the read-out against control, counted positive when it falls.

Assay [1] is described as follows: HUVEC growth inhibition – cell-based, human, primary screen (AID 575).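 Further: 100% = median of untreated cell wells with 0.1% DMSO on each plate.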 Particulars: HUVEC proliferation, CellTiter-Glo luminescence, 72 h; at 10 µM; stronger effect = lower value. A digest of the protocol: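 material = primary HUVEC, no more than 12 passages | input = 1250 cells per well | controls = vehicle and MePR control wells | measured by = CTG luminescence | times = 72 h compound incubation | format = collagen-coated 384-well format | read-out = % viability vs DMSO wells | doses = single 10 µM dose, 0.1% DMSO, from 5x medium stock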
On the technique in general: ATP-based viability assays read luminescence as a measure of living cells.

Assay [2] can be described thus: growth inhibitors of H69AR lung tumor, primary screen, human, duplicate replicates (AID 580;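 active means viability at or under a set limit in both replicates, limit being median viability minus 3 SD, cut at about 48% in these data, passing the limit was not always enough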;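 further: 100% = mean luminescence of untreated wells and 0% = no signal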). The following applies: H69AR lung tumor cells viability, ATP luminescence, 72 h; at 10 µM; stronger effect = lower value.
Assay [3] is described as follows: reversal of MRP1-mediated doxorubicin resistance, pilot screen, H69AR cells, doxorubicin co-treatment (AID 601;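 active means viability loss from added drug above about 55%, and viability with drug at most 40%, in both replicates, limit read from the data, passing the limit was not always enough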). Particulars: CellTiter-Glo, 72 h, at 10 µM; for differential viability (reversal): stronger effect = higher value.
A short description of assay [4]: 384-well plate pilot, post-Golgi transport modulator project, inhibition of yeast transport mutant growth (AID 636; in the data active means inhibition above about 31%). Particulars: absorbance 615 nm, about 18 h, stronger effect = higher value.
Assay [5] is described as follows: growth suppression of yeast trafficking mutant, preliminary HTS, modulators of trafficking downstream of Golgi apparatus project, 1536-format plate, OD 615 nm (AID 637; in the data active means inhibition above about 30%). Particulars: yeast transport mutant growth, absorbance 615 nm, 18 h; stronger effect = higher value.
[6] abbreviates: H69AR cells + 2 uM doxorubicin, measured here: viability with 2 uM doxorubicin, stronger effect = lower value.
Setting [7] is: H69AR cells, compound alone cytotoxicity.

For the compound `N#Cc1cnc(SCC(=O)c2ccccc2)nc1N`, the viability in assay [1] is 95.5% (inactive); in assay [2], 93.1% (inactive); in assay [3] (setting [6]), 76.9%; in assay [3] (setting [7]), 93.1%. The differential viability (reversal) in assay [3] (H69AR cells + 2 uM doxorubicin) was 16.2% (inactive). The inhibition is -6.93% (inactive) in assay [4] and 7.3% (inactive) in assay [5].

For the compound `COc1cc(C2C3=C(CC(C)(C)CC3=O)Nc3c2c(=O)[nH]c(=O)n3Cc2ccccc2)ccc1O` (stereo not drawn), the viability in assay [1] is 83.3% (inactive); in assay [2], 93.7% (inactive); in assay [3] (setting [6]), 89.5%; in assay [3] (setting [7]), 93.7%. The differential viability (reversal) in assay [3] (H69AR cells + 2 uM doxorubicin) was 4.23% (inactive). Besides, the inhibition in assay [4] was 0.26% (inactive); in assay [5], 3.33% (inactive).

`COc1ccccc1-n1cnnc1SCC(=O)c1ccc[nH]1`: the viability in assay [1] is 106% (inactive); in assay [2] it was 108% (inactive); in assay [3] (setting [6]), 98.1%; in assay [3] (setting [7]), 108%. The differential viability (reversal) in assay [3] (H69AR cells + 2 uM doxorubicin) was 9.87% (inactive). Moreover, the inhibition in assay [4] was -2.21% (inactive); in assay [5], 2.54% (inactive).

As for `N#Cc1c(-c2ccccc2)nc(N2CCCCCC2)[nH]c1=O`, the viability in assay [1] is 91.5% (inactive); in assay [2], 88.2% (inactive); in assay [3] (setting [6]), 91.7%; in assay [3] (setting [7]) it was 88.2%. Moreover, the differential viability (reversal) in assay [3] (H69AR cells + 2 uM doxorubicin) is -3.53% (inactive). In addition, the inhibition in assay [4] was -4.8% (inactive); in assay [5] it was -3.02% (inactive).

Consider `COc1ccc(S(=O)(=O)NC(CC(=O)NCc2ccco2)c2ccco2)cc1` (stereo not drawn), for which the viability in assay [1] is 99.7% (inactive); in assay [2], 103% (inactive); in assay [3] (setting [6]) it was 81.3%; in assay [3] (setting [7]), 103%. Further, in assay [3] (H69AR cells + 2 uM doxorubicin), the differential viability (reversal) was 22.1% (inactive). The inhibition is -2.08% (inactive) in assay [4] and 4.29% (inactive) in assay [5].

Turning to `CCc1nnc(NC(=O)CSc2nnc(Cc3ccccc3)n2-c2ccc(OC)cc2)s1`, the viability in assay [1] is 92.9% (inactive); in assay [2] it was 84.6% (inactive); in assay [3] (setting [6]) it was 90.9%; in assay [3] (setting [7]) it was 84.6%. The differential viability (reversal) in assay [3] (H69AR cells + 2 uM doxorubicin) is -6.38% (inactive). Further, the inhibition in assay [4] was -5.79% (inactive); in assay [5], -0.63% (inactive).

For the compound `CC(C)(CSc1nncn1N)NS(=O)(=O)c1ccc(Cl)cc1`, the viability is 91.9% (inactive) in assay [1], 98.3% (inactive) in assay [2], 96.7% in assay [3] (setting [6]) and 98.3% in assay [3] (setting [7]). In addition, the differential viability (reversal) in assay [3] (H69AR cells + 2 uM doxorubicin) was 1.6% (inactive). Moreover, the inhibition was -2.27% (inactive) in assay [4] and -0.79% (inactive) in assay [5].

Take `Nc1nnc(Cc2ccc(Cl)cc2)s1`: the viability in assay [1] is 115% (inactive); in assay [2], 102% (inactive); in assay [3] (setting [6]), 86.3%; in assay [3] (setting [7]), 102%. For the same compound, the differential viability (reversal) in assay [3] (H69AR cells + 2 uM doxorubicin) is 15.6% (inactive). In addition, the inhibition in assay [4] was -6.18% (inactive); in assay [5] it was 3.49% (inactive).

Turning to `O=C(C1CC2CCC1C2)N1CCN(Cc2ccc3c(c2)OCO3)CC1` (stereo not drawn), the viability in assay [1] is 103% (inactive); in assay [2], 99.2% (inactive); in assay [3] (setting [6]), 85.3%; in assay [3] (setting [7]), 99.2%. The differential viability (reversal) in assay [3] (H69AR cells + 2 uM doxorubicin) was 13.9% (inactive). Moreover, the inhibition in assay [4] is -4.68% (inactive); in assay [5], 3.33% (inactive).

In the case of `COC(=O)c1ccccc1NC(=O)N1CCCC1`, the viability in assay [1] was 108% (inactive); in assay [2] it was 103% (inactive); in assay [3] (setting [6]) it was 90.1%; in assay [3] (setting [7]), 103%. For the same compound, in assay [3] (H69AR cells + 2 uM doxorubicin), the differential viability (reversal) is 13.2% (inactive). Also, the inhibition was -3.2% (inactive) in assay [4] and -5.56% (inactive) in assay [5].

Regarding `CCC(=O)N1CCc2cc(Br)cc(S(=O)(=O)C3(C(=O)OC)CC3)c21`, the viability in assay [1] is 102% (inactive); in assay [2], 90.8% (inactive); in assay [3] (setting [6]) it was 82.6%; in assay [3] (setting [7]) it was 90.8%. Further, the differential viability (reversal) in assay [3] (H69AR cells + 2 uM doxorubicin) was 8.17% (inactive). Besides, the inhibition is -1.82% (inactive) in assay [4] and 0.79% (inactive) in assay [5].

Take `c1ccc2c(c1)C(=Nn1cnnc1)c1ccccc1-2`: the viability is 92.3% (inactive) in assay [1], 92.4% (inactive) in assay [2], 96.7% in assay [3] (setting [6]) and 92.4% in assay [3] (setting [7]). In addition, the differential viability (reversal) in assay [3] (H69AR cells + 2 uM doxorubicin) is -4.35% (inactive). Besides, the inhibition in assay [4] is -0.39% (inactive); in assay [5], -3.02% (inactive).

Regarding `CCn1nnc(NC(=O)c2ccccc2Br)n1`, the viability in assay [1] was 103% (inactive); in assay [2], 99.9% (inactive); in assay [3] (setting [6]) it was 89.4%; in assay [3] (setting [7]) it was 99.9%. For the same compound, the differential viability (reversal) in assay [3] (H69AR cells + 2 uM doxorubicin) was 10.5% (inactive). The inhibition in assay [4] was -8.93% (inactive); in assay [5], 2.86% (inactive).

Regarding `CCCCOc1ccc(C(=O)Nc2ccc(N3CCN(C(=O)C(C)C)CC3)cc2)cc1`, the viability in assay [1] was 79.3% (inactive); in assay [2], 75% (inactive); in assay [3] (setting [6]) it was 81.7%; in assay [3] (setting [7]), 75%. The differential viability (reversal) in assay [3] (H69AR cells + 2 uM doxorubicin) is -6.69% (inactive). Also, the inhibition is -3.55% (inactive) in assay [4] and 2.22% (inactive) in assay [5].

For `CC(=O)NC1=NC(=O)/C(=C/N2CCCCC2)S1`, the viability in assay [1] was 99.5% (inactive); in assay [2], 95.9% (inactive); in assay [3] (setting [6]), 90.8%; in assay [3] (setting [7]), 95.9%. In assay [3] (H69AR cells + 2 uM doxorubicin), the differential viability (reversal) is 5.1% (inactive). Further, the inhibition in assay [4] was -1.97% (inactive); in assay [5], -2.22% (inactive).

Take `O=C(CCSc1nc(-c2ccco2)cc(C(F)(F)F)n1)NCCc1ccccc1`: the viability in assay [1] was 80.7% (inactive); in assay [2] it was 79% (inactive); in assay [3] (setting [6]), 94.4%; in assay [3] (setting [7]) it was 79%. Besides, in assay [3] (H69AR cells + 2 uM doxorubicin), the differential viability (reversal) is -15.4% (inactive). The results for the inhibition in assay [4] and in assay [5] were -4.53% (inactive) and 1.11% (inactive), respectively.

`Nc1nnc(SCC(=O)N2CCN(c3ccccc3)CC2)n1-c1ccccc1`: the viability is 80.6% (inactive) in assay [1], 90% (inactive) in assay [2], 82.1% in assay [3] (setting [6]) and 90% in assay [3] (setting [7]). Further, the differential viability (reversal) in assay [3] (H69AR cells + 2 uM doxorubicin) was 7.97% (inactive). For the same compound, the inhibition in assay [4] is -0.78% (inactive); in assay [5], 2.06% (inactive).

In the case of `C=C(C)COc1ccc(-c2n[nH]c(C)c2-c2ccccc2)c(O)c1`, the viability was 2.96% (active) in assay [1], 21.1% (active) in assay [2], 13.2% in assay [3] (setting [6]) and 21.1% in assay [3] (setting [7]). Further, the differential viability (reversal) in assay [3] (H69AR cells + 2 uM doxorubicin) was 7.88% (inactive). The inhibition in assay [4] is -1.69% (inactive); in assay [5], 9% (inactive).

Take `COc1cccc(-c2cc(C(F)(F)F)n3nc(N)nc3n2)c1`: the viability in assay [1] was 92.3% (inactive); in assay [2], 88.9% (inactive); in assay [3] (setting [6]), 91.6%; in assay [3] (setting [7]), 88.9%. For the same compound, in assay [3] (H69AR cells + 2 uM doxorubicin), the differential viability (reversal) is -2.71% (inactive). Moreover, the inhibition in assay [4] is -0.53% (inactive); in assay [5] it was 10.3% (inactive).
